Drawing on the RNAGym collection of RNA variant scans (doi:10.1126/science.aae0568), this text covers yeast fitness for 167 variants.

Fewer inactive variants are shown than the library holds. Some results are limits rather than exact numbers.

The labels stand for the following.
B1: tRNA (parent)
chain: GUUCCGUUGGCGUAAUGGUAACGCGUCUCCCUCCUAAGGAGAAGACUGCGGGUUCGAGUCCCGUACGGAACG

The variants in the data set derive from B1. Put plainly: yeast fitness relative to wild type (ratio to wild type); higher = fitter; tRNA-Arg(CCU), competitive growth, 37 C, YPD. Put shortly:
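Start and end populations of a pooled competition were compared by 100-nucleotide paired-end sequencing of gene amplicons. The Saccharomyces cerevisiae strains carried tRNA-Arg(CCU) gene variants at the native genomic locus, synthesised with a 3% per-site mutation rate at 69 sites, and competed in YPD at 37°C for 24 hours in six parallel replicates. Darwinian fitness relative to wild type was based on the change in genotype frequencies. Genotypes required ≥ 100 starting reads, and estimates < 0.5 were set to 0.5.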
Consider U59A A65U, for which the yeast fitness was determined as 0.636.
The result for C49G G56A G63A reads 0.584; that for G50C C60G, no more than 0.5; that for C49A G51C U59A, no more than 0.5.
On to G63A C66G A69G, for which the yeast fitness was no more than 0.5.
The value for G48C G63A A65G was 0.71; that for C49U C55G G63A was no more than 0.5.
The result for G58A C62U A69C reads 1.1; that for C49G G63C A69U, 0.651; that for C49U G67C, 0.851.
The value for C49U G67U was 0.885.
For the variant G48C G67C, the yeast fitness was 0.563.
The value for C55A A65C was 0.603.
The value for G56C A65G A70U was 0.587; that for G50C G52A C61G was 0.722; that for G58A A70U was 0.955.
The result for C55G A57U reads 0.633; that for G52C U59G, 0.538.
With G52C U59A, the yeast fitness came to 0.598.
The value for C61A A65U was 0.604; that for G51A C61A C62G was no more than 0.5.
The result for A65G A69C reads 0.984; that for G58C A69U, 0.846.
The result for G58A G67C reads 0.988.
With A57C C61G A69C, the yeast fitness was no more than 0.5.
The value for G48A C55U A70G was no more than 0.5.
For the variant A57U A65G, the yeast fitness worked out at 0.753.
The result for G50A A57C C60G C61U reads no more than 0.5; that for C49G C66A, 0.654; that for G56A A69C A70U, 0.825.
For C49A A65U G67A, the yeast fitness came out at 0.529.
The result for G63U A69U reads 0.83; that for C49U C55G, 0.885.
The result for U59C G68A reads 0.817; that for U59G G63C, 0.639.
Take G50C G56C: the yeast fitness came out at 0.614.
The result for C55U C61U reads 0.75; that for G51C C61A, 0.516; that for C49U U54G C61U, no more than 0.5.
The value for C62U A65C A70C was 0.619.
The value for G56C A57C C61G was no more than 0.5; that for G50A G58C was 1.01; that for G52C A57C G63C U64C was no more than 0.5.
Consider C49G C55A, for which the yeast fitness is 0.619.
As to G52A C60A A69G, the yeast fitness was no more than 0.5.
In the case of U64C A70C, the yeast fitness amounted to 0.967.
For C55G U59A A70G, the yeast fitness was determined as 0.731.
Consider C49U G56A G67A, for which the yeast fitness was 0.593.
The value for C49U A65G C66G was no more than 0.5; that for C62U C66U was 1.06.
The value for A57C A65C A70C was 0.571; that for G56A A69U was 1.01; that for G48C A70C was 0.784.
For G48C A70G, the yeast fitness was 0.901.
The value for C49A G67U was 0.746; that for A57G U59C A69U was 0.748.
The value for G48C A57U was 0.622; that for G48C A57G was 0.705; that for U54G A65C was 0.606.
For C55U A69C, the yeast fitness is 0.762.
In the case of G58A G68C, the yeast fitness came out at 1.01.
The value for G51A G58A was 0.967; that for G48C C49U C55U was 0.663.
On to G56C G58A, for which the yeast fitness was 0.607.
The result for G56C G58C reads 0.563; that for C55G C60A, 0.536.
Regarding G51A G58A A65U, the yeast fitness worked out at 0.713.
The value for G50U C66U was 0.96.
The result for C62A C66U reads 0.694; that for C62A C66G, 0.718.
With U54C G56A, the yeast fitness was 0.788.
The result for C60U A69C reads 0.713; that for C60U A69G, 0.572.
The value for C62G G67C was 0.614; that for U54G A69U was 0.648; that for G56A G58A G67C was 0.679.
The value for C49A G52C was 0.527; that for C49U A57G was 0.865; that for U53A G58A G68U was no more than 0.5.
Consider C61U A69U A70U, for which the yeast fitness came out at 0.678.
The result for G56A C60G reads 0.681; that for A57U A65C C66G, no more than 0.5; that for G51A C60A, 0.599.
The value for G51A C60G was 0.596.
The value for G56C A69C A70U was 0.605; that for A57G C66U was 0.816; that for G50C C55U A69G was 0.554.
With U53G C66U, the yeast fitness is 0.604.
The value for G50A U59A was 0.831; that for G56A G67U was 0.99.
Consider G48C C49U, for which the yeast fitness was 0.787.
The result for G52A G63C reads 0.652.
The value for G52A G63A was 0.546.
The result for C49A A70C reads 0.743; that for G50C C61A, 0.544; that for C60A A69G, 0.56.
On to G48A G56U G58A, for which the yeast fitness was no more than 0.5.
G56U A69C: the yeast fitness stood at 0.717.
The value for G51A G56C was 0.597; that for G50A C60A was 0.581.
With C55A A57C C66U, the yeast fitness is no more than 0.5.
The result for C49A G51A C55A C60A reads no more than 0.5; that for A57U A69G, 0.665.
The result for C55G A57C C61A C66U reads 0.544; that for U64A A69U, 0.834.
The value for C60U C61G was 0.643; that for U64A was 0.972; that for U64G was 0.993.
On to U64C, for which the yeast fitness amounted to 0.985.
The result for G50A G51C A65C reads no more than 0.5.
As to G63A C66A, the yeast fitness came out at 0.72.
Turning to G48A G52C G67C, the yeast fitness was no more than 0.5.
Consider C61A G67C, for which the yeast fitness was 0.664.
The result for A57G A70G reads 0.889.
The value for G58C G67C was 1.17.
The result for G58C G67A reads 0.807; that for C49A C60A, 0.52.
With C49U C62G C66U, the yeast fitness was 0.608.
The result for A57C G67C reads 0.707; that for G56A G68C, 0.838.
On to U54A C61G, for which the yeast fitness is 0.63.
The value for G50C G67A was 0.816.
The value for A57U C62A was 0.629; that for C61U A69C was 0.882.
G50A G68A: the yeast fitness was determined as 0.915.
Regarding A57C A70G, the yeast fitness came out at 0.664.
The value for C49U A70C was 1.02.
The result for G50A A57U reads 0.6; that for G50A A57G, 0.944; that for G50A G63A, 0.943.
The result for C61G C62U reads 0.613; that for G52C A57U C60U C62U, no more than 0.5; that for G56A A70U, 0.918.
For the variant G56A A65U, the yeast fitness came out at 0.978.
The result for C60G G67A reads 0.584.
The result for G58C G63A reads 0.873; that for G48A G52A, 0.976; that for G48A C62G, 0.951.
Consider C49U A69U, for which the yeast fitness stood at 1.01.
With C49G G52A C61G, the yeast fitness amounted to 0.534.
On to G56C A69U A70U, for which the yeast fitness is no more than 0.5.
The result for C60A G68C reads 0.734; that for G56C A57U G58A, no more than 0.5.
The result for U54C A70U reads 0.869; that for G52A C55G A57U, no more than 0.5.
The result for C49U U53C A69C reads 0.597; that for C55U G67C, 0.677; that for C49U C60U A69C, 0.566.
As for C49G U54C, the yeast fitness amounted to 1.01.
The value for C49A C60G A70C was no more than 0.5.
The result for C49A G50C reads 0.572.
The result for C49U G50C reads 0.815; that for C55U C61G C62G, 0.629.
On to A57C U64G C66U, for which the yeast fitness was no more than 0.5.
On to U54G A70U, for which the yeast fitness amounted to 0.678.
The result for G50A C55U A65G reads no more than 0.5; that for G50C G51C, 0.522; that for C49A A57U, 0.55.
On to C62U G63C U64C, for which the yeast fitness worked out at 0.789.
As to C55A A70U, the yeast fitness was determined as 0.658.
The result for C49U G58A A65G reads 1.
With C62U A70G, the yeast fitness was found to be 0.997.
The result for A57G A65G reads 1.02; that for C55U C62G, 0.739.
The result for C62G A65U reads 0.75; that for C61G C66G, 0.625.
Regarding C60U C62G A70G, the yeast fitness turned out to be 0.521.
